Test results: ChEMBL document CHEMBL1125834, “Synthesis and antirhinovirus activity of 8-substituted analogues of 6-(dimethylamino)-9-(4-methylbenzyl)-2-(trifluoromethyl)-9H-purine” (J Med Chem, 1991)

Experiments:
rhinovirus A1B [1] = experiment: (§1) Compound was tested for its inhibitory concentration against rhinovirus 1B through plaque-inhibition assay at 50 ug/disk using monolayers of M-HeLa cells; format: functional, organism-based, rhinovirus type 1b; conditions: Rhinovirus A
How it was run: (§2)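 The 50% inhibitory concentration against rhinovirus serotype 1B was measured in M-HeLa cells, with plaque-reduction run as described previously. 4',6-Dichloroflavan was run alongside as the reference.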

rhinovirus A1B [2] = experiment: Compound at 40 uM was tested for its percentage inhibitory concentration against rhinovirus 1B through plaque-inhibition assay at 50 ug/disk using monolayers of M-HeLa cells; format: functional, rhinovirus type 1b
rhinovirus A1B [3] = experiment: Compound at 8 uM was tested for its percentage inhibitory concentration against rhinovirus 1B through plaque-inhibition assay at 50 ug/disk using monolayers of M-HeLa cells; format: functional, rhinovirus type 1b
rhinovirus A1B [4] = experiment: as §1; format: functional, rhinovirus type 1b; conditions: Rhinovirus A; how it was run: as §2
rhinovirus A1B [5] = experiment: Compound was tested for its percentage inhibitory concentration through plaque-inhibition assay at 50 microg per disk using monolayers of M-HeLa cells.; format: functional, rhinovirus type 1b; conditions: Rhinovirus A

| Compound | IC50 (rhinovirus A1B [1]) [nM] | Inhibition (rhinovirus A1B [2]) [%] | further results |
| --- | --- | --- | --- |
| Cc1ccc(Cn2cnc3c(N(C)C)nc(C(F)(F)F)nc32)cc1 | 30 | – | – |
| Cc1ccc(Cn2c(NCc3ccccc3)nc3c(N(C)C)nc(C(F)(F)F)nc32)cc1 | – | 20 | – |
| Cc1ccc(Cn2c(=O)n(C)c3c(N(C)C)nc(C(F)(F)F)nc32)cc1 | 15000 | – | – |
| Cc1ccc(Cn2c(S(C)(=O)=O)nc3c(N(C)C)nc(C(F)(F)F)nc32)cc1 | – | 37 | – |
| CC(=O)Nc1nc2c(N(C)C)nc(C(F)(F)F)nc2n1Cc1ccc(C)cc1 | – | 22 | – |
| Cc1ccc(Cn2c(Br)nc3c(N(C)C)nc(C(F)(F)F)nc32)cc1 | 1400 | – | – |
| Cc1ccc(Cn2c([S+](C)[O-])nc3c(N(C)C)nc(C(F)(F)F)nc32)cc1 (stereo not given) | – | 27 | – |
| Cc1ccc(Cn2c(S)nc3c(N(C)C)nc(C(F)(F)F)nc32)cc1 | 20000 | – | – |
| Cc1ccc(Cn2c(N(C)C)nc3c(N(C)C)nc(C(F)(F)F)nc32)cc1 | – | – | Inhibition (rhinovirus A1B [3]): 40% |
| CSc1nc2c(N(C)C)nc(C(F)(F)F)nc2n1Cc1ccc(C)cc1 | – | – | inhibition at 50 µg/disc (rhinovirus A1B [4]): 15% |
| Cc1ccc(Cn2c(O)nc3c(N(C)C)nc(C(F)(F)F)nc32)cc1 | – | 25 | – |
| Cc1ccc(Cn2c(NCCO)nc3c(N(C)C)nc(C(F)(F)F)nc32)cc1 | 8600 | – | – |
| Cc1ccc(Cn2c(SCc3ccccc3)nc3c(N(C)C)nc(C(F)(F)F)nc32)cc1 | – | – | inhibition at 50 µg/disc (rhinovirus A1B [5]): 25% |
| Cc1ccc(Cn2c(N)nc3c(N(C)C)nc(C(F)(F)F)nc32)cc1 | 360 | – | – |
| CNc1nc2c(N(C)C)nc(C(F)(F)F)nc2n1Cc1ccc(C)cc1 | 2900 | – | – |
